The test system of data set [1] is Candida albicans. Nature of the data set: Anti-fungal activity against Candida albicans ATCC 90028 after 48 hrs by broth microdilution method. The format is functional. The conditions noted are these: ATCC 90028, 48 h. An outline of the steps: (§1)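 CLSI broth microdilution in RPMI 1640 (with glutamine, without bicarbonate) buffered to pH 7.0 with MOPS. Inoculum was prepared from 24 h Sabouraud dextrose agar subcultures, final 0.5 to 2.5 10^3 cfu/mL. Twofold dilutions were made from DMSO stocks. Incubated 35 °C for 48 h. MIC was the lowest concentration with no visible growth; for the fluconazole reference, MIC was taken at about 80% growth inhibition versus control.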
Background: In broth dilution the organism is exposed to a series of concentrations in liquid medium.

Data set [2] concerns Pichia kudriavzevii. Nature of the data set: Anti-fungal activity against Candida krusei ATCC 6258 after 48 hrs by broth microdilution method. The format is functional. The conditions noted are these: ATCC 6258, 48 h. An outline of the steps:
as §1

For data set [3], the system named is Candida parapsilosis. Nature of the data set: Anti-fungal activity against Candida parapsilosis ATCC 90018 after 48 hrs by broth microdilution method. The format is functional. The following applies: Lodderomyces parapsilosis, ATCC 90018, 48 h. The procedure, abridged:
as §1

Data set [4] has as its system Staphylococcus aureus. Nature of the data set: Antibacterial activity against Staphylococcus aureus ATCC 29213 after 18 to 24 hrs by broth microdilution method. The class given is functional. The procedure, abridged: (§2)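 CLSI broth microdilution in Mueller Hinton broth, with inoculum from 24 h Mueller Hinton agar subcultures, final about 5 10^5 cfu/mL. Compounds were dissolved in DMSO and tested as twofold dilutions in wells. Plates were incubated at 35 °C for 18–24 h. MIC was read as the lowest concentration completely inhibiting visible growth. Ciprofloxacin was the reference.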

The test system of data set [5] is Enterococcus faecalis. Nature of the data set: Antibacterial activity against Enterococcus faecalis ATCC 29212 after 18 to 24 hrs by broth microdilution method. The format is functional. An outline of the steps:
as §2

In data set [6] the test system is Escherichia coli. Nature of the data set: Antibacterial activity against Escherichia coli ATCC 25922 after 18 to 24 hrs by broth microdilution method. The class given is functional. The procedure, abridged:
as §2

Data set [7] deals with Pseudomonas aeruginosa. Nature of the data set: Antibacterial activity against Pseudomonas aeruginosa ATCC 27853 after 18 to 24 hrs by broth microdilution method. The class given is functional. The procedure, abridged:
as §2

The subject of data set [8] is Nakaseomyces glabratus. Nature of the data set: Anti-fungal activity against drug-resistant Candida glabrata after 48 hrs by broth microdilution method. The format is functional. The procedure, abridged:
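Clinical resistant C. glabrata isolate, stored frozen in glycerol and subcultured twice on Sabouraud dextrose agar. CLSI broth microdilution in RPMI 1640 (glutamine, no bicarbonate) buffered to pH 7.0 with MOPS. Inoculum from 24 h subcultures, final 0.5 to 2.5 x10^3 cfu/mL. DMSO-dissolved compounds in twofold dilutions, 35 C for 48 h. MIC is the lowest concentration giving complete visual growth inhibition; fluconazole reference read at about 80% inhibition.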

Data set [9] in a line: Cytotoxicity against human U937 cells assessed as cell viability at 10 to 100 ug/ml after 48 hrs by MTT assay relative to control. The class given is cell-based, U-937. The conditions noted are these: read-out: Activity. An outline of the steps:
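U937 human monocytic cells, 4 10^3 per well in RPMI-1640 with 10% FBS, L-glutamine, penicillin and streptomycin, at 37 °C and 5% CO2. Compounds in DMSO were added at five final concentrations for 48 h, in triplicate. MTT was added for 4 h, formazan was dissolved overnight in SDS/23% DMF, and OD was read at 570 nm. Results are % reduction in viable cells versus control.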

Converted amounts (≈) assume the structure as drawn.

In general, MIC refers to the lowest concentration that inhibits growth of the organism. Read a low MIC as inhibition by little substance.

Consider `OC(Cn1ccnc1)c1ccccc1` (stereo not drawn), for which the MIC in [1] was 256 µg/mL (≈ 1360 µM); in data set [2] it was 256 µg/mL (≈ 1360 µM); in data set [3] it was 256 µg/mL (≈ 1360 µM); in data set [4], 1020 µg/mL (≈ 5440 µM); in [5] it was 512 µg/mL (≈ 2720 µM); in [6] it was 512 µg/mL (≈ 2720 µM). Moreover, the MIC in data set [7] was 512 µg/mL (≈ 2720 µM).

`OC(Cn1ccnc1)c1ccc(Cl)cc1` (stereo not drawn): the minimal inhibitory concentration (MIC) in data set [1] is 128 µg/mL (≈ 575 µM); in data set [2], 256 µg/mL (≈ 1150 µM); in [3] it was 128 µg/mL (≈ 575 µM); in data set [4] it was 64 µg/mL (≈ 287 µM); in [5], 128 µg/mL (≈ 575 µM); in [6], 256 µg/mL (≈ 1150 µM). The same molecule had an MIC in [7] of 256 µg/mL (≈ 1150 µM).

For the molecule `CC(=O)OC(Cn1ccnc1)c1ccccc1.Cl` (stereo not drawn), the MIC in data set [1] was 128 µg/mL; in data set [2], 128 µg/mL; in data set [3] it was 64 µg/mL; in data set [4], 1020 µg/mL; in [5] it was 256 µg/mL; in data set [6], 512 µg/mL. Besides, the MIC in data set [7] is 256 µg/mL.

With `Cl.O=C(Cc1ccccc1)OC(Cn1ccnc1)c1ccc(Cl)cc1` (stereo not drawn), the MIC is 0.5 µg/mL in [1]; 4 µg/mL in data set [2]; 2 µg/mL in data set [3]; 4 µg/mL in data set [8]; 16 µg/mL in data set [4]; 256 µg/mL in [5]. The MIC in data set [6] and in [7] was 256 µg/mL throughout. For the same molecule, the viability at 48 h in data set [9] fell in the range of 70 to 80%.

In the case of `CCCC(CCC)C(=O)OC(Cn1ccnc1)c1ccc(Cl)cc1.Cl` (stereo not drawn), the MIC in data set [1] is 128 µg/mL; in data set [2], 64 µg/mL; in data set [3] it was 64 µg/mL; in data set [4], 1020 µg/mL; in data set [5], 32 µg/mL; in data set [6] it was 512 µg/mL. Further, 256 µg/mL was the least that counted as inhibitory in data set [7] (MIC).

As to `CC(=O)CCC(=O)OC(Cn1ccnc1)c1ccc(Cl)cc1.Cl` (stereo not drawn), the MIC worked out at 64 µg/mL in [1]; 32 µg/mL in data set [2]; 16 µg/mL in [3]; 512 µg/mL in [4]; 256 µg/mL in data set [5]; 512 µg/mL in data set [6]. The same molecule yielded an MIC in data set [7] of 256 µg/mL.

Turning to `Cl.O=C(Cc1ccccc1)OC(Cn1ccnc1)c1ccccc1` (stereo not drawn), the MIC in data set [1] came out at 64 µg/mL; in data set [2], 128 µg/mL; in [3] it was 32 µg/mL; in [4], 128 µg/mL; in data set [5], 64 µg/mL; in data set [6], 512 µg/mL. For the same molecule, the MIC in [7] was found to be 128 µg/mL.

`CC(=O)CCC(=O)OC(Cn1ccnc1)c1ccccc1.Cl` (stereo not drawn): the MIC in [1] is 256 µg/mL; in data set [2], 256 µg/mL; in data set [3], 256 µg/mL; in data set [4], 512 µg/mL; in data set [5], 128 µg/mL; in data set [6] it was 512 µg/mL. 256 µg/mL was the least that counted as inhibitory in data set [7] (MIC).

Turning to `CCC(=O)OC(Cn1ccnc1)c1ccccc1.Cl` (stereo not drawn), the MIC in data set [1] amounted to 64 µg/mL; in data set [2] it was 32 µg/mL; in [3], 8 µg/mL; in data set [4] it was 1020 µg/mL; in data set [5], 128 µg/mL; in data set [6] it was 512 µg/mL. In [7], this molecule showed an MIC of 256 µg/mL.

In the case of `Cl.O=C(CCC(=O)c1ccccc1)OC(Cn1ccnc1)c1ccccc1` (stereo not drawn), the MIC in data set [1] stood at 16 µg/mL; in data set [2], 128 µg/mL; in data set [3], 32 µg/mL; in data set [4] it was 128 µg/mL; in data set [5] it was 64 µg/mL; in data set [6], 512 µg/mL. Also, 256 µg/mL was the least that counted as inhibitory in data set [7] (MIC).

Take `C/C=C/C=C/C(=O)OC(Cn1ccnc1)c1ccccc1.Cl` (stereo not drawn): the MIC in data set [1] turned out to be 32 µg/mL; in data set [2], 32 µg/mL; in [3], 8 µg/mL; in data set [4], 512 µg/mL; in data set [5], 64 µg/mL; in [6], 512 µg/mL. Further, the MIC in [7] amounted to 256 µg/mL.

Take `Cl.O=C(CCC(=O)c1ccccc1)OC(Cn1ccnc1)c1ccc(Cl)cc1` (stereo not drawn): the MIC in data set [1] stood at 4 µg/mL; in [2] it was 16 µg/mL; in [3], 4 µg/mL; in [8] it was 32 µg/mL; in data set [4], 8 µg/mL; in data set [5], 256 µg/mL. In addition, the MIC in data set [6] and in data set [7] was 256 µg/mL in each case. In data set [9], the viability at 48 h fell in the range of 70 to 80%.

The values are drawn from ChEMBL document CHEMBL4049392, “New azole derivatives showing antimicrobial effects and their mechanism of antifungal activity by molecular modeling studies” (Eur J Med Chem, 2017).
